Laboratory results: ChEMBL document CHEMBL2406922, “Synthesis and Metabolic Studies of Host Directed Inhibitors for Anti Viral Therapy” (ACS Med Chem Lett, 2013)

Assays:
[1] = Antiviral activity against Measles virus Edmonston infected in african green monkey Vero cells after 20 hrs by luciferase reporter gene assay; format: functional, cell-based, Measles virus strain Edmonston; details: Measles morbillivirus
In short: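 Cells seeded at 3×10^4/well and incubated 20 h, then infected with Renilla luciferase-expressing recombinant MeV-Edmonston (recMeV-ren) at MOI 0.2 TCID50/cell. Luciferase substrate added 28 h post-infection; bioluminescence read to quantify reporter expression.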

[2] = tested on: Influenza A virus; assay: Antiviral activity against Influenza A virus WSN/1933 (H1N1) infected in human 293T cells after 20 hrs by luciferase reporter gene assay; format: functional, organism-based; details: A/WSN/1933(H1N1), HEK-293T
In short: (§1)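 293T cells were transfected with an IAV firefly-luciferase minigenome reporter plasmid (1 µg/10^5 cells), cryopreserved 28 h post-transfection, thawed, and seeded at 3×10^4 cells/well. After 20 h they were infected with TPCK-trypsin-activated IAV (MOI 0.1 pfu/cell). Luciferase bioluminescence was read 28 h post-infection after adding Bright-Glo or Dual-Glo substrate.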

[3] = Half life in hamster liver S9 fraction; format: ADME, subcellular; details: cricetinae
[4] = tested on: Liver; assay: (§2) Half life in human liver S9 fraction; format: ADME, subcellular; details: s9
[5] = tested on: Respiratory syncytial virus; assay: Antiviral activity against Respiratory syncytial virus by firefly luciferase reporter gene assay; format: functional, organism-based; details: human respiratory syncytial virus
[6] = tested on: Influenza A virus; assay: Antiviral activity against Influenza A virus A/Aichi/1968(H3N2) by firefly luciferase reporter gene assay; format: functional, organism-based; in short: as §1
[7] = tested on: Influenza A virus; assay: Antiviral activity against Influenza A virus A/sw/Texas/2009(H1N1) virus by firefly luciferase reporter gene assay; format: functional, organism-based; in short: as §1
[8] = as §2; format: ADME, subcellular; details: liver S9 fraction
[9] = Solubility of the compound at pH 7.4; format: physicochemical; details: buffer

SMILES	EC50 [1] [µM]	EC50 [2] [µM]	further results
O=C(O)Cn1c(-c2csc(NC(=O)c3c(F)cccc3F)n2)nc2ccccc21	> 10	> 10	
Cn1cc(NC(=O)c2ccccc2F)c(-c2nc3ccccc3[nH]2)n1	> 10	> 10	
Cn1c(C(=O)Cc2ccccc2)nc(-c2ccccc2)c1-c1ccccc1	> 10	10	half-life [3]: 5 min; t1/2 [4]: > 90 min
Cn1c(S(=O)(=O)Cc2ccc(F)cc2)nc(-c2ccc(F)cc2)c1-c1ccc(F)cc1	> 10	> 10	half-life [3]: < 2.5 min; t1/2 [4]: < 2.5 min
C#CCn1c([S+](=O)([O-])Cc2ccc(F)cc2)nc(-c2ccccc2)c1-c1ccccc1	0.74	0.5	half-life [3]: < 2.5 min; t1/2 [4]: 19 min; EC50 [5]: 0.45 µM; EC50 [6]: 0.92 µM; EC50 [7]: 0.2 µM
O=C(Nc1nonc1-c1nc2ccccc2[nH]1)c1ccccc1F	> 10	> 10	
CC(C)n1c(-c2csc(NC(=O)c3c(F)cccc3F)n2)nc2ccccc21	10	4	
Cn1c(C(O)Cc2ccccc2)nc(-c2ccccc2)c1-c1ccccc1 (stereo unspecified)	> 10	> 10	
CCOC(=O)Cn1c(-c2ncsc2NC(=O)c2c(F)cccc2F)nc2ccccc21	10	10	
Cn1c(S(=O)(=O)Cc2ccccc2)nc(-c2ccccc2)c1-c1ccccc1	4	0.3	half-life [3]: < 2.5 min; half-life [8]: 2 min
Cn1c(S(=O)(=O)Cc2ccc(F)cc2)nc(-c2ccc(F)cc2)c1-c1cccnc1	> 10	> 10	
Nc1ccc(C(=O)Cn2c(-c3nonc3NC(=O)c3ccccc3F)nc3ccccc32)cc1	0.4	0.7	
Cn1c(C(=O)Nc2ccccc2[N+](=O)[O-])nc(-c2ccccc2)c1-c1ccccc1	9	6	
Nc1ccc(C(=O)Cn2c(-c3nccnc3NC(=O)c3ccccc3)nc3ccccc32)cc1	> 10	> 10	
C=CCn1c(S(=O)(=O)Cc2ccc(F)cc2)nc(-c2ccccc2)c1-c1ccccc1	4.6	4.2	
Cn1c(C(=O)Nc2ccccc2F)nc(-c2ccccc2)c1-c1ccccc1	9	10	
Cn1c(S(=O)(=O)C(F)(F)c2ccc(F)cc2)nc(-c2ccc(F)cc2)c1-c1ccc(F)cc1	> 10	> 10	half-life [3]: 54 min; t1/2 [4]: > 90 min
Cn1c(SCc2ccccc2)nc(-c2ccccc2)c1-c1ccccc1	6	0.4	half-life [3]: 3 min; t1/2 [4]: 15 min

SMILES	EC50 [1] [µM]	EC50 [2] [µM]	further results
COc1ccc(-n2c(SC(C)C(=O)Nc3ccc(C)cc3Cl)nc3ccccc32)cc1 (stereo unspecified)			EC50 [5]: 0.07 µM; EC50 [7]: 0.04 µM
Cn1c(S(=O)(=O)Cc2ccc(F)cc2)nc(-c2ccc(F)cc2)c1-c1ccncc1	> 10	> 10	
Cn1c(S(=O)(=O)Cc2ccncc2)nc(-c2ccccc2)c1-c1ccccc1	> 10	> 10	
O=S(=O)(Cc1ccccc1)c1nc(-c2ccccc2)c(-c2ccccc2)n1Cc1ccccc1	> 10	10	
CCN(Cc1nc(-c2ccccc2)c(-c2ccccc2)n1C)c1ccccc1	10	10	
CCOC(=O)Cn1c(-c2nonc2NC(=O)c2ccccc2F)nc2ccccc21	0.023	0.012	EC50 [5]: 0.14 µM; EC50 [6]: 0.05 µM; EC50 [7]: 0.1 µM
Cn1c(S(=O)(=O)C(F)(F)c2ccccc2)nc(-c2ccccc2)c1-c1ccccc1	> 10	> 10	
O=S(=O)(Cc1ccccc1)c1nc(-c2ccccc2)c(-c2ccccc2)[nH]1	> 10	> 10	half-life [3]: < 2.5 min; t1/2 [4]: 14 min
CN(Cc1nc(-c2ccccc2)c(-c2ccccc2)n1C)c1ccc(O)cc1	10	10	
CCn1c(S(=O)(=O)Cc2ccccc2)nc(-c2ccccc2)c1-c1ccccc1	1	2	
Cn1c(CCc2ccccc2)nc(-c2ccccc2)c1-c1ccccc1	6	10	
CN(Cc1nc(-c2ccccc2)c(-c2ccccc2)n1C)c1ccccc1C(=O)O	3	3	solubility [9]: > 0.3 mg/mL
CN(Cc1nc(-c2ccccc2)c(-c2ccccc2)n1C)c1ccccc1	0.91	0.88	solubility [9]: < 0.015 mg/mL; half-life [3]: < 5 min; t1/2 [4]: 165 min
Cn1c(CN(Cc2ccccc2)c2ccccc2)nc(-c2ccccc2)c1-c1ccccc1	> 10	> 10	
Cn1c(S(=O)(=O)Nc2ccccc2)nc(-c2ccccc2)c1-c1ccccc1	> 10	> 10	half-life [3]: < 2.5 min; t1/2 [4]: 27 min
Cn1c(S(=O)(=O)Cc2cccnc2)nc(-c2ccccc2)c1-c1ccccc1	9	> 10	
CN(Cc1nc(-c2ccccc2)c(-c2ccccc2)n1C)c1ccccn1	10	10	
